In paper PMC3081976 (Bioorganic & medicinal chemistry letters, 2010):

Experiment: Rat pharmacokinetics
Format: in vivo, Sprague-Dawley rats
Conditions: Sprague-Dawley, plasma; for clearance: iv, 1 mg/kg
Procedure, shortened: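 Sprague-Dawley rats (n = 3) received the test compound intravenously at 1 mg/kg; a separate oral gavage arm used 2 mg/kg. Blood was sampled at 5, 15, 30 min and 1, 2, 4, 6, 8 h into EDTA tubes and centrifuged to plasma. Plasma proteins were precipitated with acetonitrile and drug was quantified by LC-MS/MS. CL and t1/2 came from noncompartmental analysis.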

half-life [h]	clearance [mL/min/kg]	Compound
1.5	6.4	Cc1nc(C)n(-c2ccc(Nc3cc(-c4nn(C)cc4-c4ccc(F)cc4)ccn3)cc2)n1 [Compound 37]
1.3	9	Cc1nc(C)n(-c2ccc(Nc3cc(-c4ccn(C)n4)c(Cl)cn3)cc2)n1 [Compound 15]

Second part, the compound before the results:

Compound	half-life [h]	clearance [mL/min/kg]
Cn1ccc(-c2cc(Nc3ccc(-n4cnc(N5CCOCC5)n4)cc3)ncc2Cl)n1 [Compound 16]	6.5	0.9
Cn1ccc(-c2cc(Nc3ccc(-n4cnc(-c5ccccn5)n4)cc3)ncc2F)n1 [Compound 21]	3.4	4
Cc1ccc(-c2ncn(-c3ccc(Nc4cc(-c5ccn(C)n5)c(F)cn4)cc3)n2)cn1 [Compound 20]	2.3	4.2
